For data set [1], the system named is Trypanosoma cruzi. The experiment in a line: Antitrypanosomal activity against Trypanosoma cruzi IRHOD/VO/2008/SN3 epimastigotes incubated for 72 hrs. The settings on record: IRHOD/VO/2008/SN3, 72 h.
Data set [2] is described as follows: Selectivity index, ratio of IC50 for african green monkey Vero cells to IC50 for Trypanosoma cruzi IRHOD/VO/2008/SN3 intracellular amastigotes. The settings on record: read-out: Ratio IC50. In kind it is toxicity, cell-based.
Data set [3] relates to Trypanosoma cruzi. The experiment in a line: Antitrypanosomal activity against Trypanosoma cruzi IRHOD/VO/2008/SN3 metacyclic forms infected in african green monkey Vero cells assessed as inhibition of infection rate at IC25 level 0.5 to 10 days. Type of data set: functional. In short, it runs like this:
(§1)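 Vero cells in RPMI infected with metacyclic forms at 10:1. Compounds added at IC25 immediately after infection for 12 h at 37 °C, 5% CO2, then washed off. Cultures grown 10 days with fresh medium every 48 h. Giemsa slides scored for % infected cells and amastigotes per cell (>100 cells); trypomastigotes in medium counted. Mean of four.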

Data set [4] deals with Trypanosoma cruzi. The experiment in a line: Antitrypanosomal activity against Trypanosoma cruzi IRHOD/VO/2008/SN3 metacyclic forms infected in BALB/c mouse model of chronic Chagas disease subjected to 3 cycles of immunosuppression with 50 mg/kg cyclophosphamide monohydrate for 3 consecutive weeks assessed as change in IgG absorbance level at 5 mg/kg/day, ip administered for 5 consecutive days starting on day 7 post infection until day 12 post infection and measured on day 150 post infection by ELISA. In kind it is functional. In short, it runs like this:
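Infected, treated mice (ip 5 or 15 mg/kg/day, days 7–12 pi) kept to day 120. Half then given three 4-day cycles of cyclophosphamide at 50 mg/kg with 3-day gaps; the rest left untreated. Serum IgG measured by ELISA on parasite-excreted Fe-SOD antigen: 1:100 serum, anti-IgG peroxidase 1:1000, OPD, A492, in triplicate. Reported as immunosuppressed minus non-immunosuppressed OD.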
(In general: ELISA stands for enzyme-linked immunosorbent assay.)

In data set [5] the test system is Trypanosoma cruzi. The experiment in a line: Antitrypanosomal activity against Trypanosoma cruzi IRHOD/VO/2008/SN3 metacyclic forms infected in african green monkey Vero cells assessed as inhibition of intracellular amastigotes replication at IC25 level 0.5 to 10 days. In kind it is functional. In short, it runs like this: as §1
For data set [6], the system named is Trypanosoma cruzi. The experiment in a line: Antitrypanosomal activity against Trypanosoma cruzi IRHOD/VO/2008/SN3 intracellular amastigotes infected in african green monkey Vero cells incubated for 72 hrs. The following applies: IRHOD/VO/2008/SN3, Vero. In kind it is functional, organism-based. The gist of the method: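 Vero cells (1 × 10^4/well) grown 2 days on coverslips, then infected with metacyclic forms at 10:1 for 24 h at 37 °C. Extracellular parasites washed off. Compounds at 1–100 μM for 72 h in RPMI with 10% FBS. Amastigotes counted on methanol-fixed, Giemsa-stained slides against untreated cultures. Mean of four determinations; IC50.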

Data set [7] has as its system Trypanosoma cruzi. The experiment in a line: Antitrypanosomal activity against Trypanosoma cruzi IRHOD/VO/2008/SN3 metacyclic forms infected in BALB/c mouse model of acute Chagas disease assessed as reduction parasitemia at 5 mg/kg/day, ip administered for 5 consecutive days starting on day 7 post infection until day 12 post infection and measured on day 25 post infection. Type of data set: functional, organism-based. The gist of the method:
(§2)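 Groups of six female BALB/c mice (6–8 weeks, 25–30 g) inoculated ip with 5 × 10^5 metacyclic trypomastigotes. Dosed ip at 5 or 15 mg/kg/day on days 7–12 pi; untreated infected controls. Mandibular-vein blood (5 μL in 495 μL PBS) counted every 3 days for 40 days in a Neubauer chamber, as parasites/mL.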

Data set [8] is described as follows: Selectivity index, ratio of IC50 for african green monkey Vero cells to IC50 for Trypanosoma cruzi IRHOD/VO/2008/SN3 epimastigotes. In kind it is toxicity, cell-based. The settings on record: Vero cells versus Trypanosoma cruzi epimastigotes, read-out: Ratio IC50.
Data set [9] is described as follows: Selectivity index, ratio of IC50 for african green monkey Vero cells to IC50 for Trypanosoma cruzi IRHOD/VO/2008/SN3 axenic amastigotes. Type of data set: toxicity, cell-based. The settings on record: Vero cells versus Trypanosoma cruzi axenic amastigotes, read-out: Ratio IC50.
Data set [10] is described as follows: Selectivity index, ratio of IC50 for SOD1 in human erythrocytes to IC50 for Trypanosoma cruzi IRHOD/VO/2008/SN3 epimastigotes Iron superoxide dismutase. Type of data set: cell-based.
Data set [11] in a line: Inhibition of Trypanosoma cruzi IRHOD/VO/2008/SN3 epimastigotes Iron superoxide dismutase by spectrophotometry. In short, it runs like this:
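Enzyme from sonicated parasites in STE buffer, pH 7.8, or human erythrocyte CuZn-SOD. Activity measured as NBT reduction by superoxide (Beyer–Fridovich): methionine, NBT, Triton X-100 and riboflavin, with A560 read before and after 10 min of light. Compounds tested at 1–100 μM. Mean of five; IC50 by linear regression from Kc.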

The test system of data set [12] is Trypanosoma cruzi. The experiment in a line: Antitrypanosomal activity against Trypanosoma cruzi IRHOD/VO/2008/SN3 isolated from mouse blood trypomastigotes incubated for 24 hrs. The settings on record: IRHOD/VO/2008/SN3, Blood. In kind it is functional, organism-based. The gist of the method:
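Blood from BALB/c mice 7 days post-infection, drawn by cardiac puncture into 3.8% citrate (7:3). Compounds in PBS at 10, 25 and 50 μM final, mixed with infected blood (~1 × 10^6 parasites/mL). Shaken 10 min at room temperature, held 24 h at 4 °C. Parasites counted at 1:100 dilution against a PBS control.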

Data set [13] relates to Trypanosoma cruzi. The experiment in a line: Antitrypanosomal activity against Trypanosoma cruzi IRHOD/VO/2008/SN3 metacyclic forms infected in BALB/c mouse model of acute Chagas disease assessed as reduction in parasitemia level at 15 mg/kg/day, ip administered for 5 consecutive days starting on day 7 post infection until day 12 post infection and measured on day 15 post infection relative to untreated control. Type of data set: functional. Further details: scale not given: the % may be the effect or the level left. The settings on record: route intraperitoneal. The gist of the method: as §2

In data set [14] the test system is Trypanosoma cruzi. The experiment in a line: Effect on glucose metabolism in Trypanosoma cruzi IRHOD/VO/2008/SN3 epimastigotes assessed as excreted ethanol level at IC25 level incubated for 96 hrs at 28 degC by [1H]NMR spectroscopy.
Data set [15] relates to Trypanosoma cruzi. The experiment in a line: Effect on glucose metabolism in Trypanosoma cruzi IRHOD/VO/2008/SN3 epimastigotes assessed as excreted acetate level at IC25 level incubated for 96 hrs at 28 degC by [1H]NMR spectroscopy.
Data set [16] deals with Trypanosoma cruzi. The experiment in a line: Induction of ultrastructural modifications in Trypanosoma cruzi Maracay at IC25 level incubated for 96 hrs by transmission electron microscopy. In kind it is functional, organism-based. In short, it runs like this: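 Maracay epimastigotes at 5 × 10^5 cells/mL exposed at IC25 for 96 h. Pellets washed in PBS, fixed in 2% paraformaldehyde/glutaraldehyde in 0.05 M cacodylate (pH 7.4) for 4 h at 4 °C, then examined by TEM.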

The nature of data set [17]: Toxicity against african green monkey Vero cells. Type of data set: cell-based, Chlorocebus sabaeus.
Data set [18] in a line: Selectivity index, ratio of IC50 for african green monkey Vero cells to IC50 for Trypanosoma cruzi IRHOD/VO/2008/SN3 blood trypomastigotes. In kind it is toxicity, cell-based. The settings on record: Vero cells versus Trypanosoma cruzi blood trypomastigotes, read-out: Ratio IC50.
The subject of data set [19] is Trypanosoma cruzi. The experiment in a line: Antitrypanosomal activity against Trypanosoma cruzi IRHOD/VO/2008/SN3 metacyclic forms infected in african green monkey Vero cells assessed as inhibition of trypomastigotes level at IC25 level 0.5 to 10 days. Type of data set: functional. In short, it runs like this: as §1

Active and inactive are the calls of the source. The calls are words filed in the database; no cut-off is given here.

Consider `Clc1nnc(NCCCn2ccnc2)c2ccccc12`, for which the IC50 was 8.8 µM with Trypanosoma cruzi [1]; 8.9 µM in the data set with Trypanosoma cruzi [6]; 14.4 µM in data set [11]; 10.2 µM in the data set with Trypanosoma cruzi [12]; 437 µM in [17]. In addition, the selectivity ratio came out at 49.1 in [2], 49.6 in [8], 41.2 in [9] and 42.8 in [18]. The “inhibition (INH)” value in the data set on Trypanosoma cruzi [3] is recorded as 80.3%; in the data set on Trypanosoma cruzi [5], 55.8%; in the data set with Trypanosoma cruzi [19], 73.9%. The deltaA in the data set on Trypanosoma cruzi [4] is 0.0143. Further, the outcome in the data set on Trypanosoma cruzi [7] and with Trypanosoma cruzi [16] was Active. In addition, the Ratio IC50 in data set [10] amounted to 5.8. For the same compound, the results for the Activity in the data set with Trypanosoma cruzi [13], in the data set with Trypanosoma cruzi [14] and with Trypanosoma cruzi [15] were 64%, -16% and -54%, respectively.

`Clc1nnc(NCCc2c[nH]cn2)c2ccccc12`: the IC50 amounted to 8.7 µM in the data set on Trypanosoma cruzi [1]; 9.4 µM in the data set on Trypanosoma cruzi [6]; 12.9 µM in data set [11]; 9.2 µM in the data set with Trypanosoma cruzi [12]; 427 µM in data set [17]. The selectivity ratio in [2] amounted to 45.5; in data set [8], 49.1; in data set [9], 42.3; in [18] it was 46.5. The inhibition (INH) in the data set on Trypanosoma cruzi [3] is 83.9%; with Trypanosoma cruzi [5] it was 62.9%; in the data set on Trypanosoma cruzi [19] it was 85.1%. In the data set on Trypanosoma cruzi [4], the deltaA is 0.0103. For the same compound, the outcome in the data set on Trypanosoma cruzi [7] and with Trypanosoma cruzi [16] was Active. Moreover, the Ratio IC50 in data set [10] was determined as 5.5. Further, the Activity is given as 59% in the data set on Trypanosoma cruzi [13], -12% in the data set with Trypanosoma cruzi [14] and -21% in the data set with Trypanosoma cruzi [15].

As a reminder, the IC50 is the concentration that inhibits the measured activity by half.

For the origin of these results see ChEMBL document CHEMBL2176896, “Phthalazine derivatives containing imidazole rings behave as Fe-SOD inhibitors and show remarkable anti-T. cruzi activity in immunodeficient-mouse mode of infection” (J Med Chem, 2012).
